Assay results: ChEMBL document CHEMBL1140200, “Synthesis and pharmacological evaluation of a second generation of pyridothiadiazine 1,1-dioxides acting as AMPA potentiators” (Bioorg Med Chem, 2008)
Active and inactive are the calls of the source. The calls are words filed in the database; no cut-off is given here.

Columns and labels:
[1] = tested on: Oocyte; experiment: Potentiation of Wistar rat AMPA receptor expressed in Xenopus laevis oocytes assessed as 2-fold increase in amplitude of (S)-AMPA-induced current by two electrode voltage-clamp method; assay type: cell-based
Summary of the method: (§1)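 Xenopus oocytes were injected with rat cortex poly(A+) mRNA (1 mg/mL) and kept 3–4 days at 18 °C in Barth's solution before voltage-clamp recording. (S)-AMPA alone was applied until two similar inward currents were obtained; their mean was set as 100%. Drug was bath-applied at successive increasing concentrations every 5 min 45 s, on 2–3 oocytes. EC2X and EC5X were interpolated as twofold and fivefold current increases; EC50 was taken at half-maximal potentiation.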

[2] = tested on: Oocyte; experiment: Potentiation of Wistar rat AMPA receptor expressed in Xenopus laevis oocytes assessed as 5-fold increase in amplitude of (S)-AMPA-induced current by two electrode voltage-clamp method; assay type: cell-based; summary of the method: as §1
[3] = tested on: Oocyte; experiment: Potentiation of Wistar rat AMPA receptor expressed in Xenopus laevis oocytes assessed as increase in amplitude of (S)-[…] current by two electrode voltage-clamp method relative to AMPA; assay type: cell-based; parameters: concentration or dose not given beside the values; summary of the method: as §1
[4] = tested on: Rattus norvegicus; experiment: Toxicity in Wistar rat at 100 mg/kp, po; assay type: organism-based; settings: in vivo
[5] = tested on: Rattus norvegicus; experiment: Cognitive enhancing effect in Wistar rat at 100 mg/kp, po after 1 hr by one-trial object recognition test; assay type: functional, organism-based
[6] = tested on: Rattus norvegicus; experiment: Cognitive enhancing effect in Wistar rat assessed as improvement in juvenile recognition behavior at 100 mg/kp, po; assay type: functional, organism-based
[7] = tested on: Rattus norvegicus; experiment: Cognitive enhancing effect in Wistar rat at 3 mg/kp, ip after 1 hr by one-trial object recognition test; assay type: functional, organism-based
Summary of the method: (§2)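 Adult rats had three 3-min sessions 24 h apart. Two similar objects were presented in session 2. In the last session one object was replaced by a new one. Compound or vehicle was given i.p. 1 h before each session at 0.3, 1, 3 or 10 mg/kg. The read-out was the discrimination index (new − familiar exploration / total exploration) in the last session.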

[8] = tested on: Rattus norvegicus; experiment: Cognitive enhancing effect in Wistar rat assessed as improvement in juvenile recognition behavior at 3 mg/kp, ip; assay type: functional, organism-based
Summary of the method: (§3)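 Adult rats were housed individually for 2 days before testing. After 5-min habituation in the home cage, a 21-day juvenile was introduced for a 5-min session and investigation time T1 was recorded on video. Dosing was i.p. 1 min after that session. The same juvenile was reintroduced 120 min later for 5 min (T2). T2–T1 was analysed by one-way ANOVA; n = 8.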

[9] = organism: Rattus norvegicus; experiment: Cognitive enhancing effect in Wistar rat after 1 hr by one-trial object recognition test; assay type: functional, organism-based; summary of the method: as §2
[10] = tested on: Rattus norvegicus; experiment: Cognitive enhancing effect in Wistar rat at 10 mg/kp, ip after 1 hr by one-trial object recognition test; assay type: functional, organism-based; summary of the method: as §2
[11] = tested on: Rattus norvegicus; experiment: Cognitive enhancing effect in Wistar rat assessed as improvement in juvenile recognition behavior at 1 mg/kp, ip; assay type: functional, organism-based; summary of the method: as §3
[12] = tested on: Rattus norvegicus; experiment: Cognitive enhancing effect in Wistar rat assessed as improvement in juvenile recognition behavior at 0.3 mg/kp, ip; assay type: functional, organism-based; summary of the method: as §3
[13] = Lipophilicity, log P by shake flask method; assay type: physicochemical; settings: octanol/water
Summary of the method: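 Partition coefficient was measured between 1-octanol and phosphate buffer, pH 7.40, by shake-flask, using 1×10^-4 M stock drug solutions in octanol or buffer. Drug concentration after partition was measured by UV spectrophotometry at maximum absorbance.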

SMILES | EC [1] [µM] | EC [2] [µM] | Activity [3] [%] | also measured
CN1CNS(=O)(=O)c2cc(Cl)cnc21 | 21 | 81 |  | 
O=S1(=O)N[C@H]2CCCN2c2ccccc21 | 24.6 | 78.2 | 1260 | 
CN1CNS(=O)(=O)c2cccnc21 | 200 | 500 |  | 
NS(=O)(=O)c1cc2c(cc1Cl)NC(C1CC3C=CC1C3)NS2(=O)=O (stereo not drawn) | 1.6 | 9.8 | 844 | 
CCN1CNS(=O)(=O)c2cc(C)cnc21 | > 1000 | > 1000 |  | 
CC1Nc2ccc(Cl)cc2S(=O)(=O)N1 (stereo not drawn) | 134 | 509 | > 700 | 
CCN1CN(C)S(=O)(=O)c2cc(Cl)cnc21 | 110 | 335 |  | 
CN1CNS(=O)(=O)c2ncccc21 | 21 | 51 |  | 
CCN1CNS(=O)(=O)c2cc(Br)cnc21 | 160 | > 300 |  | 
CCN1CNS(=O)(=O)c2cc(Br)ccc21 | 29 | 78 | > 1100 | 
CCN1CNS(=O)(=O)c2cc(Cl)cnc21 | 20 | 44 | 1090 | Activity [4]: Non-toxic; Activity [5]: inactive; Activity [6]: inactive; Activity [7]: Active; Activity [8]: Active; Activity [9]: Dose-dependent effect; Activity [10]: Active; Activity [11]: Active; Activity [12]: Active
CCN1CN(C)S(=O)(=O)c2ncc(C)cc21 | 86 | > 300 |  | 
CN1CNS(=O)(=O)c2cc(F)cnc21 | > 100 |  |  | 
Cc1cnc2c(c1)N(C)CNS2(=O)=O | 146 | > 300 |  | 
CCN1CNS(=O)(=O)c2ncccc21 |  |  |  | logP [13]: 0.12
CCN1CNS(=O)(=O)c2ncc(C)cc21 | 116 | > 300 |  | logP [13]: 0.41
CCN1CNS(=O)(=O)c2cc(C)ccc21 | 25 | 95 | > 1300 | 
CCN1CN(C)S(=O)(=O)c2ncccc21 | 38 | 96 |  | 
CCN1CNS(=O)(=O)c2cc(F)cnc21 | 123 | 300 | > 422 | 
